{"source": "paper PMC5516890", "about": "(Bioconjugate chemistry, 2016)", "key": {"PSMA [1]": {"target": "T1, PSMA (Homo sapiens, UniProt Q04609)", "T1 sequence (Q04609 whole entry)": "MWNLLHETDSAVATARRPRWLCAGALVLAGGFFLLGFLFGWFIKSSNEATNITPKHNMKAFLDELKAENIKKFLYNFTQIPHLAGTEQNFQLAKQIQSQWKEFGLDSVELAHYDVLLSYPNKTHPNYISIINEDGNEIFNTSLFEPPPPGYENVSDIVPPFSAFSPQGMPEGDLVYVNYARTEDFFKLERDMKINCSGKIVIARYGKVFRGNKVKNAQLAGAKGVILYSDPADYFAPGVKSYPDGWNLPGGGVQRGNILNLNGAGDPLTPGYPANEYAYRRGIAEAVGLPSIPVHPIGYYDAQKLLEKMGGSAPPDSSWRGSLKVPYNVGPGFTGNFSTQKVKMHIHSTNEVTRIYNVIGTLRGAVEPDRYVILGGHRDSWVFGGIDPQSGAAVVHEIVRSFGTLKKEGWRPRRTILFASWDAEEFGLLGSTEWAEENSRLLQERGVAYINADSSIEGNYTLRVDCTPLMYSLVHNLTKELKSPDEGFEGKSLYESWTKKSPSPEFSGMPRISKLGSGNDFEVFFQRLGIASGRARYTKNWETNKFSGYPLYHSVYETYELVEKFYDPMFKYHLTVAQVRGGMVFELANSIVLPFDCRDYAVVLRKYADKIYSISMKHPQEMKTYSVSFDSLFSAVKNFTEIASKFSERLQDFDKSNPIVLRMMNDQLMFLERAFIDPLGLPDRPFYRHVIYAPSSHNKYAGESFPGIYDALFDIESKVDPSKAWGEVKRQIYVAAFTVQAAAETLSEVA", "conditions": "for comparison; cited from earlier work"}, "PSMA [2]": {"target": "T1, PSMA", "assay": "PSMA inhibition assay", "assay_type": "biochemical", "conditions": "LNCaP cell lysates, 4 μM NAAG", "outline": "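PSMA source: LNCaP cell lysate. Test compound (0.01 nM–100 μM) incubated with 4 μM NAAG, 37 °C, 2 h. Released glutamate detected with Amplex Red glutamic acid working solution, 37 °C, 60 min; fluorescence ex 490/em 642 nm. IC50 from semilog inhibition curves, then Ki by Cheng–Prusoff. Triplicates; whole inhibition study repeated at least once.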"}, "[3]": {"assay": "Octanol-water partition coefficient", "assay_type": "physicochemical", "conditions": "pH 7.4"}, "kidneys": {"test_system": "kidneys", "assay": "Radiation dosimetry", "assay_type": "in vivo, NOD-SCID mice"}, "[4]": {"test_system": "PSMA^+ PC3 PIP and PSMA^− PC3 flu xenografts", "assay": "Small animal PET imaging", "assay_type": "in vivo, NOD-SCID mice", "outline": "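Male NOD-SCID mice given 1 × 106 PSMA+ PC3 PIP and PSMA− PC3 flu cells s.c. in opposite flanks, cells trypsinized at 80–90% confluence into HBSS. Imaged at 3–5 mm tumors after i.v. 0.36 mCi (13.3 MBq) radiotracer in 0.2 mL PBS under isoflurane/oxygen. PET/CT at 30, 60, 120 min; 10 min per bed, 20 min total; 250–700 keV; FORE/2D-OSEM, decay/dead-time/scatter corrected.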"}}, "note": "Where two headings read alike, the source gives them in different places.", "data": [{"compound": "O=C(O)CCC(NC(=O)NC(CCCCNC(=O)c1ccc(F)cc1)C(=O)O)C(=O)O", "note": "(stereo not shown) [DCFBzL]", "values": [{"measurement": "Ki", "setting": "PSMA [1]", "result": 0.19, "unit": "nM"}]}, {"compound": "O=C(O)CCC(NC(=O)NC(CCCCNC(=O)CCc1cn(CCF)nn1)C(=O)O)C(=O)O", "note": "(stereo not shown) [YC-88, 2-[3-(1-Carboxy-5-{3-[1-(2-fluoroethyl)-1 H-1,2,3-tria-zol-yl]propanamido}pentyl)ureido]pentanedioic Acid]", "values": [{"measurement": "Ki", "setting": "PSMA [2]; 37 °C, 2 h, Cheng–Prusoff conversion", "result": 12.9, "unit": "nM"}, {"measurement": "Ki", "setting": "PSMA [2]; read-out: Ki 95% confidence intervals", "result": "8.7 to 19.1", "unit": "nM"}]}, {"compound": "O=C(O)CCC(NC(=O)NC(CCCCNC(=O)c1ccc([18F])nc1)C(=O)O)C(=O)O", "note": "(stereo not shown) [[^18F]DCFPyL, 2-(3-{1-carboxy-5-[(6-[^18F]fluoropyridine-3-carbonyl)-amino]-pentyl}-ureido)-pentanedioic acid, reference compound]", "values": [{"measurement": "logP", "setting": "[3]", "result": -3.27}, {"measurement": "AUC", "setting": "kidneys; male, NOD-SCID, mouse, in vivo", "result": 340.74, "unit": "% ID/g-h"}, {"measurement": "biological half-life", "setting": "kidneys; male, NOD-SCID, mouse, in vivo", "result": 1.20, "unit": "h"}]}, {"compound": "O=C(O)CCC(NC(=O)NC(CCCCNC(=O)CCc1cn(CC[18F])nn1)C(=O)O)C(=O)O", "note": "(stereo not shown) [[^18F]YC-88, 2-[3-(1-carboxy-5-{3-[1-(2-[^18F]fluoroethyl)-1H-1,2,3-triazol-yl]propanamido}pentyl)ureido]-pentanedioic acid]", "values": [{"measurement": "logP", "setting": "[3]; 1-octanol and PBS", "result": "−3.91"}, {"measurement": "AUC", "setting": "kidneys; kidneys", "result": 70.7, "unit": "% ID/g-h"}, {"measurement": "AUC ratio (agent/YC-88)", "setting": "kidneys; kidneys", "result": 1}, {"measurement": "kidney absorbed dose, decrease compared to [^18F]DCFPyL", "setting": "kidneys; kidneys", "result": "~5", "unit": "fold"}, {"measurement": "biological half-life", "setting": "kidneys; kidneys, single exponential fit of % ID/g data", "result": 1.52, "unit": "h"}, {"measurement": "uptake in normal tissues on PET images", "setting": "[4]; 30, 60, 120 min postinjection", "result": "extremely low uptake"}, {"measurement": "PSMA^+ PC3 PIP tumor uptake on PET images", "setting": "[4]; as early as 30 min postinjection, 0.36 mCi i.v.", "result": "Intense"}]}]}
